In brackets after ≈: the same amount, converted by molar mass. Activity calls are given as the source filed them. The rule behind the calls is not given here.
Legend:
Format in all cases: functional
Staphylococcus aureus [1] = assay: Antibacterial activity against methicillin-resistant Staphylococcus aureus Ig5 clinical isolate after 18 hrs by XTT assay
Procedure, shortened: (§1)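 Mature biofilms grown in TSB + 2% glucose from ~10^5 cfu/mL: 4 h shaken adhesion at 37 °C, medium replaced, then 24 h at 37 °C. Rinsed with PBS, then serial dilutions (150–18.7 or 25–6.25 μg/mL; PEG-200 vehicle for one agent) added for 18 h at 37 °C with shaking. Viability read by XTT–menadione, 2 h dark, 492 nm. MBIC = lowest concentration with no detectable biofilm growth. Triplicate.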

Staphylococcus aureus [2] = assay: Antibacterial activity against Staphylococcus aureus RN4220 after 18 hrs by MTT assay; conditions: RN4220, 18 h
Procedure, shortened: (§2)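 Broth microdilution MIC per CLSI M7-A6. Serial 2-fold dilutions in cation-adjusted Mueller-Hinton broth (20 mg/L Ca2+, 10 mg/L Mg2+), ranging 16 to 0.25 μg/mL (DMSO stock) or 256 to 0.25 μg/mL (ethanol stock). Inoculum 5 × 10^5 cfu in saline. Incubated 37 °C, 18 h. Growth detected by MTT colour change. MIC = lowest concentration with no visible growth.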

Escherichia coli = assay: Antibacterial activity against Escherichia coli ATCC 25922 after 18 hrs by MTT assay; procedure, shortened: as §2
Staphylococcus aureus [3] = assay: Antibacterial activity against Staphylococcus aureus SA1199B after 18 hrs by MTT assay; procedure, shortened: as §2
Staphylococcus aureus [4] = assay: Antibacterial activity against Staphylococcus aureus ATCC 29213 assessed as reduction of microorganisms in biofilm at 150 ug/ml after 18 hrs by XTT assay relative to untreated control; parameters: scale not given: the % may be the effect or the level left
Procedure, shortened: (§3)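 Mature 24 h biofilms grown in TSB + 2% glucose were PBS-rinsed and exposed to the stated concentration for 18 h at 37 °C with shaking. Metabolic activity was then measured by XTT (1 mg/mL in PBS) with menadione, 2 h at 37 °C in the dark, absorbance 492 nm. Activity is expressed as OD relative to untreated TSB biofilms. Triplicate.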

Enterococcus faecalis [5] = assay: Antibacterial activity against Enterococcus faecalis ATCC 29212 assessed as reduction of microorganisms in biofilm at 37.5 ug/ml after 18 hrs by XTT assay relative to untreated control; parameters: scale not given: the % may be the effect or the level left; procedure, shortened: as §3
Staphylococcus aureus [6] = assay: Antibacterial activity against Staphylococcus aureus XU212 after 18 hrs by MTT assay; conditions: XU212, 18 h; procedure, shortened: as §2
Staphylococcus aureus [7] = assay: Antibacterial activity against Staphylococcus aureus ATCC 43300 assessed as reduction of microorganisms in biofilm at 37.5 ug/ml after 18 hrs by XTT assay relative to untreated control; parameters: scale not given: the % may be the effect or the level left; procedure, shortened: as §3
Staphylococcus aureus [8] = assay: Antibacterial activity against Staphylococcus aureus ATCC 29213 after 18 hrs by XTT assay; procedure, shortened: as §1
Enterococcus faecalis [9] = assay: Antibacterial activity against Enterococcus faecalis ATCC 29212 after 18 hrs by XTT assay; procedure, shortened: as §1
Staphylococcus aureus [10] = assay: Antibacterial activity against methicillin-resistant Staphylococcus aureus ATCC 43300 after 18 hrs by MTT assay; conditions: ATCC 43300, 18 h; procedure, shortened: as §2
Staphylococcus aureus [11] = assay: Antibacterial activity against Staphylococcus aureus Ig5 assessed as reduction of microorganisms in biofilm at 37.5 ug/mL after 18 hrs by XTT assay relative to untreated control; parameters: scale not given: the % may be the effect or the level left; procedure, shortened: as §3
Staphylococcus aureus [12] = assay: Antibacterial activity against methicillin-resistant Staphylococcus aureus Ig5 clinical isolate after 18 hrs by MTT assay; conditions: Ig5, 18 h; procedure, shortened: as §2
Staphylococcus aureus [13] = assay: Antibacterial activity against methicillin-resistant Staphylococcus aureus Ig5 clinical isolate assessed as reduction of microorganisms in biofilm at 150 ug/ml after 18 hrs by XTT assay relative to untreated control; parameters: scale not given: the % may be the effect or the level left; procedure, shortened: as §3
Enterococcus faecalis [14] = assay: Antibacterial activity against Enterococcus faecalis ATCC 29212 after 18 hrs by MTT assay; conditions: ATCC 29212, 18 h; procedure, shortened: as §2
Staphylococcus aureus [15] = assay: Antibacterial activity against Staphylococcus aureus ATCC 25923 after 18 hrs by MTT assay; conditions: ATCC 25923, 18 h; procedure, shortened: as §2
Staphylococcus aureus [16] = assay: Antibacterial activity against methicillin-resistant Staphylococcus aureus ATCC 43300 after 18 hrs by XTT assay; procedure, shortened: as §1
Staphylococcus aureus [17] = assay: Antibacterial activity against Staphylococcus aureus ATCC 29213 after 18 hrs by MTT assay; conditions: ATCC 29213, 18 h; procedure, shortened: as §2
Enterococcus faecalis [18] = assay: Antibacterial activity against Enterococcus faecalis ATCC 29212 assessed as reduction of microorganisms in biofilm at 25 ug/ml after 18 hrs by XTT assay relative to untreated control; parameters: scale not given: the % may be the effect or the level left; procedure, shortened: as §3
Staphylococcus aureus [19] = assay: Antibacterial activity against methicillin-resistant Staphylococcus aureus Ig5 clinical isolate assessed as reduction of microorganisms in biofilm at 25 ug/ml after 18 hrs by XTT assay relative to untreated control; parameters: scale not given: the % may be the effect or the level left; procedure, shortened: as §3
Staphylococcus aureus [20] = assay: Antibacterial activity against Staphylococcus aureus EMRSA-15 after 18 hrs by MTT assay; conditions: EMRSA-15, 18 h; procedure, shortened: as §2
Staphylococcus aureus [21] = assay: Antibacterial activity against Staphylococcus aureus ATCC 29213 assessed as reduction of microorganisms in biofilm at 25 ug/ml after 18 hrs by XTT assay relative to untreated control; parameters: scale not given: the % may be the effect or the level left; procedure, shortened: as §3
Staphylococcus aureus [22] = assay: Antibacterial activity against Staphylococcus aureus ATCC 43300 assessed as reduction of microorganisms in biofilm at 25 ug/ml after 18 hrs by XTT assay relative to untreated control; parameters: scale not given: the % may be the effect or the level left; procedure, shortened: as §3

SMILES | MBIC (Staphylococcus aureus [1]) | MIC (Staphylococcus aureus [2]) | MIC (Escherichia coli) | MIC (Staphylococcus aureus [3]) | MIC (Staphylococcus aureus [6]) | MBIC (Staphylococcus aureus [8]) | MBIC (Enterococcus faecalis [9]) | MIC (Staphylococcus aureus [10]) | MIC (Staphylococcus aureus [12]) | MIC (Enterococcus faecalis [14]) | MIC (Staphylococcus aureus [15]) | MBIC (Staphylococcus aureus [16]) | MIC (Staphylococcus aureus [17]) | MIC (Staphylococcus aureus [20]) | other results
C1CCC(NC2CCCCC2)CC1.CC(C)CCC[C@]1(C)[C@@H](CCC(C)C)C[C@@]2(CCC(C)C)C(=O)[C@]1(C(=O)C(C)C)C(=O)C(CCC(C)C)=C2O [OCTAHYDROHYPERFORIN DICYCLOHEXYLAMMONIUM SALT] | 37.5 µg/mL | 1 µg/mL | inactive | 4 µg/mL | 1 µg/mL | 150 µg/mL | 37.5 µg/mL | 4 µg/mL | 4 µg/mL | 4 µg/mL | 4 µg/mL | 37.5 µg/mL | 4 µg/mL |  | Activity (Staphylococcus aureus [4]): 52%; Activity (Enterococcus faecalis [5]): 45%; Activity (Staphylococcus aureus [7]): 47%; Activity (Staphylococcus aureus [11]): 52%; Activity (Staphylococcus aureus [13]): 45%
C1CCC(NC2CCCCC2)CC1.CC(C)=CCC[C@]1(C)[C@@H](CC=C(C)C)C[C@]2(CC=C(C)C)C(=O)C(CC=C(C)C)=C(O)[C@@]1(C(=O)C(C)C)C2=O | 25 µg/mL |  | inactive | 2 µg/mL | 0.5 µg/mL | 25 µg/mL | 25 µg/mL | 1 µg/mL | 1 µg/mL | 1 µg/mL | 1 µg/mL | 25 µg/mL | 1 µg/mL | 2 µg/mL | Activity (Enterococcus faecalis [18]): 34%; Activity (Staphylococcus aureus [19]): 33%; Activity (Staphylococcus aureus [21]): 45%; Activity (Staphylococcus aureus [22]): 21%
CCn1cc(C(=O)O)c(=O)c2cc(F)c(N3CCNCC3)cc21 [NORFLOXACIN] |  | 1 µg/mL (≈ 3.13 µM) |  | 32 µg/mL (≈ 100 µM) | 4 µg/mL (≈ 12.5 µM) |  |  | 4 µg/mL (≈ 12.5 µM) | 2 µg/mL (≈ 6.26 µM) | 4 µg/mL (≈ 12.5 µM) | 2 µg/mL (≈ 6.26 µM) |  | 2 µg/mL (≈ 6.26 µM) | 0.5 µg/mL (≈ 1.57 µM) | MIC (Escherichia coli; ATCC 25922, 18 h): 0.12 µg/mL (≈ 0.376 µM)

Source: ChEMBL document CHEMBL2424585, “Biological evaluation of hyperforin and its hydrogenated analogue on bacterial growth and biofilm production” (2013)
